Tested on: PCNA replication foci in NIH3T3 cells
Assay type: cell-based, murine
Settings: for foci formation and co-localization with PCNA during S-phase: NIH3T3 cells co-transfected with CFP-PCNA, 24–48 h; for sub-cellular localization: NIH3T3 cells, confocal imaging; for Small foci (CFP-PCNA) / Large foci (CFP-PCNA) / Mid Foci (CFP-PCNA): CFP channel (CFP-PCNA) in cells co-expressing the hEXO1 protein, 50 co-transfected cells; for Small foci (CFP-PCNA): early S-phase foci; for Large foci (CFP-PCNA): late S-phase foci; for Mid Foci (CFP-PCNA): mid S-phase foci; for effect of expression on S-phase distribution: NIH3T3 cells co-expressing CFP-PCNA
Outline: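 Murine NIH3T3 cells were kept in DMEM with 10% FBS and penicillin/streptomycin at 37 °C, 10% CO₂. Cells (2*10⁵ per glass-bottom dish) were seeded 24 h before ExGen500 co-transfection with 3 μg total plasmid (CFP-PCNA plus YFP fusion). Confocal imaging at 24–48 h. Co-transfected cells were counted and binned by pattern, e.g. "no foci" (diffuse CFP-PCNA, diffuse nuclear YFP).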

Molecule	foci formation and co-localization with PCNA during S-phase	sub-cellular localization	Small foci (CFP-PCNA)	Large foci (CFP-PCNA)	Mid Foci (CFP-PCNA)	effect of expression on S-phase distribution
YFP-hEXO1-S598X: COOH-terminally truncated version of YFP-hEXO1 (protein, UniProt Q9UQ84 1-597, looked up, fragment, N-terminal YFP tag) MGIQGLLQFIKEASEPIHVRKYKGQVVAVDTYCWLHKGAIACAEKLAKGEPTDRYVGFCMKFVNMLLSHGIKPILVFDGCTLPSKKEVERSRRERRQANLLKGKQLLREGKVSEARECFTRSINITHAMAHKVIKAARSQGVDCLVAPYEADAQLAYLNKAGIVQAIITEDSDLLAFGCKKVILKMDQFGNGLEIDQARLGMCRQLGDVFTEEKFRYMCILSGCDYLSSLRGIGLAKACKVLRLANNPDIVKVIKKIGHYLKMNITVPEDYINGFIRANNTFLYQLVFDPIKRKLIPLNAYEDDVDPETLSYAGQYVDDSIALQIALGNKDINTFEQIDDYNPDTAMPAHSRSHSWDDKTCQKSANVSSIWHRNYSPRPESGTVSDAPQLKENPSTVGVERVISTKGLNLPRKSSIVKRPRSAELSEDDLLSQYSLSFTKKTKKNSSEGNKSLSFSEVFVPDLVNGPTNKKSVSTPPRTRNKFATFLQRKNEESGAVVVPGTRSRFFCSSDSTDCVSNKVSIQPLDETAVTDKENNLHESEYGDQEGKRLVDTDVARNSSDDIPNNHIPGDHIPDKATVFTDEESYSFESSKFTRTI	none of the variant proteins were able to form foci or co-localize with PCNA during S-phase	strictly nuclear				
hMLH1: fusion protein, CFP or YFP tagged MMR protein (protein, left off: GST, end not stated, kept) MSFVAGVIRRLDETVVNRIAAGEVIQRPANAIKEMIENCLDAKSTSIQVIVKEGGLKLIQIQDNGTGIRKEDLDIVCERFTTSKLQSFEDLASISTYGFRGEALASISHVAHVTITTKTADGKCAYRASYSDGKLKAPPKPCAGNQGTQITVEDLFYNIATRRKALKNPSEEYGKILEVVGRYSVHNAGISFSVKKQGETVADVRTLPNASTVDNIRSIFGNAVSRELIEIGCEDKTLAFKMNGYISNANYSVKKCIFLLFINHRLVESTSLRKAIETVYAAYLPKNTHPFLYLSLEISPQNVDVNVHPTKHEVHFLHEESILERVQQHIESKLLGSNSSRMYFTQTLLPGLAGPSGEMVKSTTSLTSSSTSGSSDKVYAHQMVRTDSREQKLDAFLQPLSKPLSSQPQAIVTEDKTDISSGRARQQDEEMLELPAPAEVAAKNQSLEGDTTKGTSEMSEKRGPTSSNPRKRHREDSDVEMVEDDSRKEMTAACTPRRRIINLTSVLSLQEEINEQGHEVLREMLHNHSFVGCVNPQWALAQHQTKLYLLNTTKLSEELFYQILIYDFANFGVLRLSEPAPLFDLAMLALDSPESGWTEEDGPKEGLAEYIVEFLKKKAEMLADYFSLEIDEEGNLIGLPLLIDNYVPPLEGLPIFILRLATEVNWDEEKECFESLSKECAMFYSIRKQYISEESTLSGQQSEVPGSIPNSWKWTVEHIVYKALRSHILPPKHFTEDGNILQLANLPDLYKVFERC	unable to observe CFP-PCNA co-localized YFP-hMLH1 foci					
YFP-hEXO1-C508X: COOH-terminally truncated version of YFP-hEXO1 (protein, UniProt Q9UQ84 1-507, looked up, fragment, N-terminal YFP tag) MGIQGLLQFIKEASEPIHVRKYKGQVVAVDTYCWLHKGAIACAEKLAKGEPTDRYVGFCMKFVNMLLSHGIKPILVFDGCTLPSKKEVERSRRERRQANLLKGKQLLREGKVSEARECFTRSINITHAMAHKVIKAARSQGVDCLVAPYEADAQLAYLNKAGIVQAIITEDSDLLAFGCKKVILKMDQFGNGLEIDQARLGMCRQLGDVFTEEKFRYMCILSGCDYLSSLRGIGLAKACKVLRLANNPDIVKVIKKIGHYLKMNITVPEDYINGFIRANNTFLYQLVFDPIKRKLIPLNAYEDDVDPETLSYAGQYVDDSIALQIALGNKDINTFEQIDDYNPDTAMPAHSRSHSWDDKTCQKSANVSSIWHRNYSPRPESGTVSDAPQLKENPSTVGVERVISTKGLNLPRKSSIVKRPRSAELSEDDLLSQYSLSFTKKTKKNSSEGNKSLSFSEVFVPDLVNGPTNKKSVSTPPRTRNKFATFLQRKNEESGAVVVPGTRSRFF	none of the variant proteins were able to form foci or co-localize with PCNA during S-phase	strictly nuclear				
YFP-hEXO1-Q788A;L791A: PIP-box mutant of YFP-hEXO1 (protein, UniProt Q9UQ84 1-846, looked up, variant Q788A L791A, N-terminal YFP tag) Exonuclease 1: MGIQGLLQFIKEASEPIHVRKYKGQVVAVDTYCWLHKGAIACAEKLAKGEPTDRYVGFCMKFVNMLLSHGIKPILVFDGCTLPSKKEVERSRRERRQANLLKGKQLLREGKVSEARECFTRSINITHAMAHKVIKAARSQGVDCLVAPYEADAQLAYLNKAGIVQAIITEDSDLLAFGCKKVILKMDQFGNGLEIDQARLGMCRQLGDVFTEEKFRYMCILSGCDYLSSLRGIGLAKACKVLRLANNPDIVKVIKKIGHYLKMNITVPEDYINGFIRANNTFLYQLVFDPIKRKLIPLNAYEDDVDPETLSYAGQYVDDSIALQIALGNKDINTFEQIDDYNPDTAMPAHSRSHSWDDKTCQKSANVSSIWHRNYSPRPESGTVSDAPQLKENPSTVGVERVISTKGLNLPRKSSIVKRPRSAELSEDDLLSQYSLSFTKKTKKNSSEGNKSLSFSEVFVPDLVNGPTNKKSVSTPPRTRNKFATFLQRKNEESGAVVVPGTRSRFFCSSDSTDCVSNKVSIQPLDETAVTDKENNLHESEYGDQEGKRLVDTDVARNSSDDIPNNHIPGDHIPDKATVFTDEESYSFESSKFTRTISPPTLGTLRSCFSWSGGLGDFSRTPSPSPSTALQQFRRKSDSPTSLPENNMSDVSQLKSEESSDDESHPLREEACSSQSQESGEFSLQSSNASKLSQCSSKDSDSEESDCNIKLLDSQSDQTSKLRLSHFSKKDTPLRNKVPGLYKSSSADSLSTTKIKPLGPARASGLSKKPASIQKRKHHNAENKPGLAIKANELWKNFGFKKDSEKLPPCKKPLSPVRDNIQLTPEAEEDIFNKPECGRVQRAIFQ	unable to form nuclear foci and does not co-localize with PCNA, at any time point during S-phase		22%	8%	18%	no adverse effects on S-phase distribution
YFP-hEXO1-Q154A;Y157A: putative PIP-box substitution variant of YFP-hEXO1 (protein, UniProt Q9UQ84 1-846, looked up, variant Q154A Y157A, N-terminal YFP tag) Exonuclease 1: MGIQGLLQFIKEASEPIHVRKYKGQVVAVDTYCWLHKGAIACAEKLAKGEPTDRYVGFCMKFVNMLLSHGIKPILVFDGCTLPSKKEVERSRRERRQANLLKGKQLLREGKVSEARECFTRSINITHAMAHKVIKAARSQGVDCLVAPYEADAALAALNKAGIVQAIITEDSDLLAFGCKKVILKMDQFGNGLEIDQARLGMCRQLGDVFTEEKFRYMCILSGCDYLSSLRGIGLAKACKVLRLANNPDIVKVIKKIGHYLKMNITVPEDYINGFIRANNTFLYQLVFDPIKRKLIPLNAYEDDVDPETLSYAGQYVDDSIALQIALGNKDINTFEQIDDYNPDTAMPAHSRSHSWDDKTCQKSANVSSIWHRNYSPRPESGTVSDAPQLKENPSTVGVERVISTKGLNLPRKSSIVKRPRSAELSEDDLLSQYSLSFTKKTKKNSSEGNKSLSFSEVFVPDLVNGPTNKKSVSTPPRTRNKFATFLQRKNEESGAVVVPGTRSRFFCSSDSTDCVSNKVSIQPLDETAVTDKENNLHESEYGDQEGKRLVDTDVARNSSDDIPNNHIPGDHIPDKATVFTDEESYSFESSKFTRTISPPTLGTLRSCFSWSGGLGDFSRTPSPSPSTALQQFRRKSDSPTSLPENNMSDVSQLKSEESSDDESHPLREEACSSQSQESGEFSLQSSNASKLSQCSSKDSDSEESDCNIKLLDSQSDQTSKLRLSHFSKKDTPLRNKVPGLYKSSSADSLSTTKIKPLGPARASGLSKKPASIQKRKHHNAENKPGLQIKLNELWKNFGFKKDSEKLPPCKKPLSPVRDNIQLTPEAEEDIFNKPECGRVQRAIFQ	to some extent are able to form S-phase foci in co-localization with PCNA		28%	0%	4%	unable to detect replication foci in late S-phase
YFP-hEXO1-Q285A;F288A: putative PIP-box substitution variant of YFP-hEXO1 (protein, UniProt Q9UQ84 1-846, looked up, variant Q285A F288A, YFP tag) Exonuclease 1: MGIQGLLQFIKEASEPIHVRKYKGQVVAVDTYCWLHKGAIACAEKLAKGEPTDRYVGFCMKFVNMLLSHGIKPILVFDGCTLPSKKEVERSRRERRQANLLKGKQLLREGKVSEARECFTRSINITHAMAHKVIKAARSQGVDCLVAPYEADAQLAYLNKAGIVQAIITEDSDLLAFGCKKVILKMDQFGNGLEIDQARLGMCRQLGDVFTEEKFRYMCILSGCDYLSSLRGIGLAKACKVLRLANNPDIVKVIKKIGHYLKMNITVPEDYINGFIRANNTFLYALVADPIKRKLIPLNAYEDDVDPETLSYAGQYVDDSIALQIALGNKDINTFEQIDDYNPDTAMPAHSRSHSWDDKTCQKSANVSSIWHRNYSPRPESGTVSDAPQLKENPSTVGVERVISTKGLNLPRKSSIVKRPRSAELSEDDLLSQYSLSFTKKTKKNSSEGNKSLSFSEVFVPDLVNGPTNKKSVSTPPRTRNKFATFLQRKNEESGAVVVPGTRSRFFCSSDSTDCVSNKVSIQPLDETAVTDKENNLHESEYGDQEGKRLVDTDVARNSSDDIPNNHIPGDHIPDKATVFTDEESYSFESSKFTRTISPPTLGTLRSCFSWSGGLGDFSRTPSPSPSTALQQFRRKSDSPTSLPENNMSDVSQLKSEESSDDESHPLREEACSSQSQESGEFSLQSSNASKLSQCSSKDSDSEESDCNIKLLDSQSDQTSKLRLSHFSKKDTPLRNKVPGLYKSSSADSLSTTKIKPLGPARASGLSKKPASIQKRKHHNAENKPGLQIKLNELWKNFGFKKDSEKLPPCKKPLSPVRDNIQLTPEAEEDIFNKPECGRVQRAIFQ	to some extent are able to form S-phase foci in co-localization with PCNA		34%	0%	0%	unable to detect replication foci in late S-phase

— paper PMC4586255 (DNA repair, 2010)
